pKd: −log10 of the molar value. Square brackets hold non-standard residues; d marks the D form. Peptide text beside a SMILES is read from it. pY = N[C@@H](Cc1ccc(OP(=O)(O)O)cc1)C(=O)O
How the values were obtained:
[1] = target: T1, SHP2 C-SH2 (SHP2 106–220) (Homo sapiens, UniProt Q06124); assay: Isothermal titration calorimetry, peptide titrated onto C-SH2; format: binding
T1 sequence (Q06124 106-220): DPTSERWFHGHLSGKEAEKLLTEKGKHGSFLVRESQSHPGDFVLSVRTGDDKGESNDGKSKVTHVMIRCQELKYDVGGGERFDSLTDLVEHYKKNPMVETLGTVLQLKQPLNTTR

SHP2 N-SH2 = target: T2, SHP2 N-SH2 (Homo sapiens, UniProt Q06124); assay: NMR 1H,15N-HSQC titration of N-SH2; format: binding; conditions: 1H,15N-HSQC with increasing peptide; protein 200 μM, 298 K
T2 sequence (Q06124 1-105): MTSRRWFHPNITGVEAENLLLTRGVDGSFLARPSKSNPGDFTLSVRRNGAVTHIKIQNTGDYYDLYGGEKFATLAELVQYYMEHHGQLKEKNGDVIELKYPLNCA

SHP2 C-SH2 = assay: NMR 1H,15N-HSQC titration of C-SH2; format: binding, Human; conditions: 1H,15N-HSQC with increasing peptide; protein 200 μM, 298 K
In short: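 Uniformly 15N-labelled SHP2 C-SH2 is expressed in Tuner (DE3) E. coli in minimal medium with 15NH4Cl. Protein at 200 µM is titrated with increasing stoichiometric ratios of N-acetylated, C-amidated phosphopeptide. CSPs combine 1H and 0.15-weighted 15N shift differences.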

binding to C-SH2 by NMR spectra (SHP2 C-SH2) | Molecule | pKd [1] | binding to N-SH2 by NMR spectra (SHP2 N-SH2)
– | CC[C@H](C)[C@H](NC(=O)[C@H](CC(N)=O)NC(=O)[C@@H](NC(=O)[C@H](Cc1ccc(OP(=O)(O)O)cc1)NC(=O)[C@H](CCC(=O)O)NC(=O)[C@H](Cc1c[nH]cn1)NC(=O)CNC(=O)[C@H](CCCCN)NC(=O)[C@H](CCCNC(=N)N)NC(=O)[C@H](CCCCN)NC(C)=O)[C@@H](C)O)C(=O)N[C@@H](CCCCN)C(=O)N[C@@H](Cc1ccc(O)cc1)C(=O)N[C@@H](CO)C(N)=O [SHP2-pY542] (Ac-KRKGHE[pY]TNIKYS-NH2) | 4.55 | neither SHP2-pY542 nor SHP2-pY580 bind significantly
no binding | EDSARVpYENVGLE [SHP2-pY580] | – | neither SHP2-pY542 nor SHP2-pY580 bind significantly
